Test results published in PubChem BioAssay.
Active and inactive are the calls of the source.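 Rule for the calls, unless noted: active = current rise at least 3 SD above the untreated control mean in each of two repeat wells; inactive = the rest.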

Biological target: Potassium voltage-gated channel subfamily KQT member 2 (Rattus norvegicus) (UniProt O88943)
Assay: rat KCNQ2 channel potentiation, selectivity assay for KCNQ1 potentiator project, KCNQ2-CHO-K1 cells (AID 493009;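 active = mean duplicate potentiation above the buffer control mean plus 5 SD of buffer wells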;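 note: assay conditions were tuned for KCNQ1 rather than KCNQ2 modulators; signal is max minus min fluorescence divided by baseline after thallium stimulus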)
Conditions: FluxOR thallium flux fluorescence, at 10 µM; active compounds read high, scaled: buffer 0, activator control 100

Potassium voltage-gated channel subfamily KQT member 2 (Rattus norvegicus), sequence (O88943 whole entry, looked up): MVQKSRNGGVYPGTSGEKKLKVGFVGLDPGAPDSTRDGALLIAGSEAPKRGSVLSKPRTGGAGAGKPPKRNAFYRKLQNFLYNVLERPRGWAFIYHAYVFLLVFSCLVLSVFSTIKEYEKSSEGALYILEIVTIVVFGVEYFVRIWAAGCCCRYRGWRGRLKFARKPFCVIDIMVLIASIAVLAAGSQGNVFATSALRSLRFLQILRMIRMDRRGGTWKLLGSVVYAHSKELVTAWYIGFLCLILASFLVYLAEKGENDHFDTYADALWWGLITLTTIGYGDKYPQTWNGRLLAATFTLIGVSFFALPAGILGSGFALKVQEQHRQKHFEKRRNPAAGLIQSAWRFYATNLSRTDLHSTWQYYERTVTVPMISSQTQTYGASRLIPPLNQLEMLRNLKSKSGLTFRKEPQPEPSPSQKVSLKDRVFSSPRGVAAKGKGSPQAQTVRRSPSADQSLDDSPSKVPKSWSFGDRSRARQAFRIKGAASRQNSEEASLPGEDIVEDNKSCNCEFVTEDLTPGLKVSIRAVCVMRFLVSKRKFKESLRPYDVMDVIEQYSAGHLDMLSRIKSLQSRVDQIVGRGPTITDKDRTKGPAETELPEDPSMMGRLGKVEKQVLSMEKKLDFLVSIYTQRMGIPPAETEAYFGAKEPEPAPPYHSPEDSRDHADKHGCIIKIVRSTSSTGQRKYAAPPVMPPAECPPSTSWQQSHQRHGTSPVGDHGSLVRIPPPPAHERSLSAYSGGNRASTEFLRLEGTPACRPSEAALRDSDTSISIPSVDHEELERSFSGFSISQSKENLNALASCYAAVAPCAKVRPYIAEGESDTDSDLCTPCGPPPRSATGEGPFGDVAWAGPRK

outcome, inactive:
COc1ccc(-n2c(=S)[nH]c3c(oc4ccccc43)c2=O)cc1, COc1ccc(-c2sc(C(=O)c3ccc(Cl)cc3Cl)cc2CC(=O)O)cc1, Nc1c(Cl)cc(C2=NCCn3nc4cc(C(F)(F)F)ccc4c32)cc1Cl, Cc1ccc(Cc2cnc(N3C(=N)SC(c4ccccc4)C3=O)s2)cc1 (configuration not stated), Cc1ccc(NC(=S)N2CCC(N(C)CC3CCCO3)CC2)cc1 (configuration not stated), Cc1cc(C)cc(-n2ccnc2SCC(=O)Nc2nccs2)c1, CCCCn1c(NS(=O)(=O)c2ccc(C)cc2)c(S(=O)(=O)c2ccccc2)c2nc3ccccc3nc21, CC1CCCCN1C(=S)NC(=O)c1cccs1 (configuration not stated), COC(=O)[C@@H]1CCCN1C(=O)CCc1nnc(CCC2CCCCC2)o1, CCC(C)NC(=O)c1cc(Cl)c(NC(=O)C2=C(C)OCCS2)cc1OC (configuration not stated), CC(C)(C)CC(C)(C)NCC(O)COCCOc1ccc(Br)cc1 (configuration not stated), COc1ccc(CN(C)C(=O)c2ccc3ccccc3n2)cc1F, Cc1nn2c(NCc3ccccn3)cc(C(C)C)nc2c1-c1ccccc1, O=C(NC(=S)NC1CCCCC1)c1ccc(F)cc1, Cn1ncc([N+](=O)[O-])c1C(=O)N/N=C/c1ccc(F)cc1

potentiation, active:
CCN(CC)c1ccc(NC(=S)NC(=O)c2ccco2)cc1 322%, Cc1ccc(-c2csc3nc[nH]c(=S)c23)cc1C 222%, CC1Cc2ccccc2N1C(=S)NC(=O)c1ccc(Cl)cc1Cl (configuration not stated) 248%, CCc1nnc(NC(=O)c2ccc(S(=O)(=O)N(CC)Cc3ccccc3)cc2)o1 270%, C=CCNC(=S)Nc1sc2c(c1C(=O)OCC)CC(C)(CC)OC2 (configuration not stated) 254%, Cc1ccc(OCC(=O)NNC(=S)NC(=O)c2cccs2)c(C)c1 238%, CC1CCc2sc3nc(N4CCN(CCO)CC4)n4ncnc4c3c2C1 (configuration not stated) 500%

Biological target: Potassium voltage-gated channel subfamily KQT member 1 (Homo sapiens) (UniProt P51787)
Assay: KCNQ1 channel current potentiators, confirmation, orthogonal assay for KCNQ1 potentiator project, IonWorks patch clamp, KCNQ1-CHO cells (AID 493184);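 for Current potentiation: percent change of the same well's current before compound addition so 0% = no change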
Conditions: automated patch clamp current, at 10 µM; active compounds read high
Outline: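 Probe or stimulus: depolarizing pulse to +40 mV from -90 mV; Material: CHO cells carrying KCNQ1; Compound: one dose, 10 µM final; Signal: automated voltage clamp, amphotericin B perforated patch; Read-out basis: percent current increase versus pre-compound level; Buffer or medium: pH 7.4 external bath; Replication: duplicates.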

Potassium voltage-gated channel subfamily KQT member 1 (Homo sapiens), sequence (P51787 whole entry, looked up): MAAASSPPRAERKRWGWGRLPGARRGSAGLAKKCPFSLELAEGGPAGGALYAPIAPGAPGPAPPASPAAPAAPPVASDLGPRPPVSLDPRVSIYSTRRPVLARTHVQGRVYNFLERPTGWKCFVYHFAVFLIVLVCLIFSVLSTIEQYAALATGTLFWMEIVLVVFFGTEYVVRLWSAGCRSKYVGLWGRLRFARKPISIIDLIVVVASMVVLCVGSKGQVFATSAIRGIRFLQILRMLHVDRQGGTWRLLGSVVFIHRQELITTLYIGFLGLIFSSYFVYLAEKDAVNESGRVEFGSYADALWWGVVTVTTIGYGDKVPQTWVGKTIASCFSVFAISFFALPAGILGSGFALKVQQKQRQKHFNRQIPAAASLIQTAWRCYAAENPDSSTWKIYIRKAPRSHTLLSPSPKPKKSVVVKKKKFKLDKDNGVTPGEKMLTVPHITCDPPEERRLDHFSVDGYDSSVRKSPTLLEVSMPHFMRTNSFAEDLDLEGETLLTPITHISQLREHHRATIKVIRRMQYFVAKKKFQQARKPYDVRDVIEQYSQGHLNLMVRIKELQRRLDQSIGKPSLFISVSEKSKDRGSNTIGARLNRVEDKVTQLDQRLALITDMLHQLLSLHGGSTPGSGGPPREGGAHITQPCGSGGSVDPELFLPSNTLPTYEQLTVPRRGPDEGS

outcome, inactive:
Nc1c(C(=O)Nc2ccc(F)cc2)nnn1-c1cccc(C(F)(F)F)c1, N=C1S/C(=C\c2ccco2)C(=O)N1c1nccs1, CCOc1ccc(-c2c(=O)n(O)c3ccccc3[n+]2[O-])cc1, O=C(Nc1nnc(-c2ccco2)o1)c1cccc(Cl)c1, COc1cccc(C(=O)Nc2nc(-c3ccccc3)c(-c3ccccc3)o2)c1, Cc1ccc(C)c(NC(=S)N/N=C2/CCCCc3ccccc32)c1, Cc1cc(C(=O)N/N=C/c2cccs2)no1, N#Cc1ccccc1NS(=O)(=O)c1cc2c3c(c1)CCC(=O)N3CCC2, Cc1nn(C)c(C(=O)NC(=S)Nc2ccccc2Br)c1Cl, CC(C)Cc1c2c([nH]c(=S)c1C#N)CCCC2, Oc1ccc(N=Nc2ccc3c(c2)OCCO3)c2ncccc12, Cc1ccc(C(=O)Nc2nc3ccccc3c(=O)s2)cc1, CN(Cc1nccs1)C(=O)c1ccc(OC2CCN(Cc3ccccn3)CC2)cc1, COc1ccc(C(=O)NC(=S)NNC(=O)c2ccc3ccccc3n2)cc1, COc1ccc(-c2nc(=S)c3ccc4ccccc4c3[nH]2)cc1, Cc1[nH]c(=S)sc1Cc1ccc(F)cc1, CC(=O)c1c(C)[nH]c(C(=O)Nc2cccc(C(F)(F)F)c2)c1C, CC1(C)Cc2c(sc3[nH]c(=S)n(Cc4ccccc4)c(=O)c23)CO1, COc1ccc(-n2c(=S)[nH]c3c(oc4ccccc43)c2=O)cc1, CCN(CC)c1ccc(NC(=S)NC(=O)c2ccco2)cc1, Cc1ccc(-c2csc3nc[nH]c(=S)c23)cc1C, CC1Cc2ccccc2N1C(=S)NC(=O)c1ccc(Cl)cc1Cl (configuration not stated), Nc1c(Cl)cc(C2=NCCn3nc4cc(C(F)(F)F)ccc4c32)cc1Cl, Cc1ccc(Cc2cnc(N3C(=N)SC(c4ccccc4)C3=O)s2)cc1 (configuration not stated), Cc1ccc(NC(=S)N2CCC(N(C)CC3CCCO3)CC2)cc1 (configuration not stated), Cc1cc(C)cc(-n2ccnc2SCC(=O)Nc2nccs2)c1, CCc1nnc(NC(=O)c2ccc(S(=O)(=O)N(CC)Cc3ccccc3)cc2)o1, CCCCn1c(NS(=O)(=O)c2ccc(C)cc2)c(S(=O)(=O)c2ccccc2)c2nc3ccccc3nc21, C=CCNC(=S)Nc1sc2c(c1C(=O)OCC)CC(C)(CC)OC2 (configuration not stated), Cc1ccc(OCC(=O)NNC(=S)NC(=O)c2cccs2)c(C)c1, CC1CCCCN1C(=S)NC(=O)c1cccs1 (configuration not stated), COC(=O)[C@@H]1CCCN1C(=O)CCc1nnc(CCC2CCCCC2)o1, CCC(C)NC(=O)c1cc(Cl)c(NC(=O)C2=C(C)OCCS2)cc1OC (configuration not stated), CC(C)(C)CC(C)(C)NCC(O)COCCOc1ccc(Br)cc1 (configuration not stated), COc1ccc(CN(C)C(=O)c2ccc3ccccc3n2)cc1F, CC1CCc2sc3nc(N4CCN(CCO)CC4)n4ncnc4c3c2C1 (configuration not stated), Cc1nn2c(NCc3ccccn3)cc(C(C)C)nc2c1-c1ccccc1, O=C(NC(=S)NC1CCCCC1)c1ccc(F)cc1, Cn1ncc([N+](=O)[O-])c1C(=O)N/N=C/c1ccc(F)cc1

Current potentiation, active:
COc1ccc(-c2sc(C(=O)c3ccc(Cl)cc3Cl)cc2CC(=O)O)cc1 33.9%
